The test system of experiment [1] is Angiotensin-converting enzyme (Cavia porcellus). Description: In vitro inhibitory activity against Angiotensin I converting enzyme from unpurified guinea pig serum; No significant activity.
The subject of experiment [2] is Rattus norvegicus. Description: % decrease in mean arterial pressure in conscious renal hypertensive rats at a dose of 3 mg/Kg, administered perorally at MAP 190 mm Hg. The format is functional, Artery. The method in brief:
(§1)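 Conscious two-kidney, one-clip Goldblatt renal hypertensive rats (N = 3) were dosed orally at 3 or 30 mg/kg. Predose mean arterial pressure was about 190 mmHg. The read-out is % decrease in mean arterial pressure. N marks no significant lowering of arterial pressure at that dose.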

Experiment [3] has as its system Rattus norvegicus. As to the kind of experiment: % decrease in mean arterial pressure in conscious renal hypertensive rats at a dose of 3 mg/Kg, administered perorally at MAP 190 mm Hg; N means no significant lowering of arterial pressure. In kind it is functional, organism-based. The settings on record: Artery. The method in brief: as §1
Experiment [4] relates to Rattus norvegicus. As to the kind of experiment: % Decrease in mean arterial pressure in conscious renal hypertensive rats at a dose of 30 mg/Kg, administered perorally at MAP 190 mmHg. In kind it is functional, Artery. The method, boiled down: as §1
Experiment [5] concerns Rattus norvegicus. As to the kind of experiment: % decrease in mean arterial pressure in conscious renal hypertensive rats at a dose of 30 mg/Kg, administered perorally at MAP 190 mmHg. In kind it is functional, Artery. The method, boiled down: as §1
Experiment [6] deals with Rattus norvegicus. As to the kind of experiment: % decrease in mean arterial pressure in conscious renal hypertensive rats at a dose of 3 mg/Kg, administered perorally at MAP 190 mmHg. The format is functional, Artery. The method in brief:
as §1

Experiment [7] concerns Rattus norvegicus. As to the kind of experiment: % Decrease in mean arterial pressure in conscious renal hypertensive rats at a dose of 3 mg/Kg, administered perorally at MAP 190 mm Hg; N means no significant lowering of arterial pressure. The settings on record: Artery. The format is functional, organism-based. The method, boiled down:
as §1

The test system of experiment [8] is Rattus norvegicus. Description: % Decrease in mean arterial pressure in conscious renal hypertensive rats at a dose of 3 mg/Kg, administered perorally at MAP 190 mmHg. In kind it is functional, Artery. The method, boiled down:
as §1

`CC(C(=O)N1CCC[C@H]1C(=O)O)S(=O)(=O)C(CCc1ccccc1)C(=O)O` (stereo partly drawn): the IC50 result in experiment [1] is “No significant activity”.
As to `CCOC(=O)C(CCc1ccccc1)S(=O)(=O)C(C)C(=O)N1CCC[C@H]1C(=O)O` (stereo partly drawn), the IC50 entry in experiment [1] is “No significant activity”.
Consider `C[C@H](CS)C(=O)N1CCC[C@H]1C(=O)O` [CAPTOPRIL], for which, in the experiment with Rattus norvegicus [2], the “Decrease in mean arterial pressure” value is given as 49%.
As for `CCOC(=O)C(CCc1ccccc1)OC(C)C(=O)N1CCCC1C(=O)O` (stereo not drawn), the “Decrease in mean arterial pressure” value with Rattus norvegicus [3] is “No significant activity”; in the experiment with Rattus norvegicus [4] it was 3%.
In the case of `CCOC(=O)[C@H](CCc1ccccc1)N[C@@H](C)C(=O)N1C2CCCCC2C[C@H]1C(=O)O` (stereo partly drawn), the “Decrease in mean arterial pressure” value with Rattus norvegicus [2] was 46%.
On to `CC(OC(CCc1ccccc1)C(=O)O)C(=O)N1CCCC1C(=O)O` (stereo not drawn), for which the “Decrease in mean arterial pressure” value was “No significant activity” in the experiment with Rattus norvegicus [3] and 9% in the experiment on Rattus norvegicus [5].
`CCOC(=O)[C@H](CCc1ccccc1)N[C@@H](C)C(=O)N1CCC[C@H]1C(=O)O`: the “Decrease in mean arterial pressure” value in the experiment with Rattus norvegicus [2] is 55%.
On to `CC(SC(CCc1ccccc1)C(=O)O)C(=O)NC1(C(=O)O)CCC(c2ccccc2)CC1` (stereo not drawn), for which the IC50 entry in experiment [1] is reported as “No significant activity”.
As for `CCOC(=O)C(CCc1ccccc1)OC(C)C(=O)N1Cc2ccccc2CC1C(=O)O` (stereo not drawn), the results for the “Decrease in mean arterial pressure” value in the experiment on Rattus norvegicus [6] and in the experiment with Rattus norvegicus [5] were 8% and 18%, respectively.
As to `CCOC(=O)C(CCc1ccccc1)[S+]([O-])C(C)C(=O)N1C2CCCCC2C[C@H]1C(=O)O` (stereo partly drawn), the figures for the “Decrease in mean arterial pressure” value in the experiment with Rattus norvegicus [7] and in the experiment on Rattus norvegicus [4] were “No significant activity” and 10%, respectively.
Turning to `CCOC(=O)C(CCc1ccccc1)OC(C)C(=O)N1C(C(=O)O)CC2CCCCC21` (stereo not drawn), the “Decrease in mean arterial pressure” value with Rattus norvegicus [3] was “No significant activity”; with Rattus norvegicus [5], 12%.
On to `CC(SC(CCc1ccccc1)C(=O)O)C(=O)NC1(C(=O)O)CCCC1` (stereo not drawn), for which, in experiment [1], the IC50 entry is “No significant activity”.
Consider `CCOC(=O)[C@H](CCc1ccccc1)N[C@@H](C)C(=O)N1Cc2ccccc2C[C@H]1C(=O)O`, for which, in the experiment on Rattus norvegicus [8], the “Decrease in mean arterial pressure” value amounted to 54%.

Values taken from ChEMBL document CHEMBL1123106, “Synthesis and biological activity of modified peptide inhibitors of angiotensin-converting enzyme” (J Med Chem, 1985).
